15 molecules from ChEMBL document CHEMBL1154099, “Synthesis and evaluation of in vitro anti-microbial and anti-tubercular activity of 2-styryl benzimidazoles” (2009) can be followed below.

What all share (assay type): functional
For assay [1], the system named is Mycobacterium tuberculosis. The assay can be described thus: Antitubercular activity against Mycobacterium tuberculosis H37Rv at 7.25 ug/ml by microplate alamar blue assay. In outline:
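M. tuberculosis H37Rv (ATCC 27294) in BACTEC 12B medium, broth microdilution with microplate Alamar blue read-out. Primary screen at a single concentration of 7.25 µg/ml. Result expressed as percent inhibition.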
In general terms: Alamar Blue is a resazurin reagent that responds to reducing activity.

The next assay concerns Candida albicans. The assay can be described thus: Antifungal activity against Candida albicans ATCC 10145 after 48 hrs by twofold tube dilution method. The settings on record: ATCC 10145, 48 h. In outline: (§1)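 Fungi maintained in Sabouraud Dextrose Broth for 48 h at 25 ± 1 °C. Testing by twofold dilution in Sabouraud Dextrose Broth, pH 7.4, with DMSO stocks serially diluted from 125 to 1 µg/ml. Inoculated broth-only tubes served as controls. After 48 h at 25 ± 1 °C, the last tube showing no growth was recorded as the MIC.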

For another assay, the system named is Escherichia coli. The assay can be described thus: Antibacterial activity against Escherichia coli ATCC 25922 after 18 to 20 hrs by twofold tube dilution method. In outline:
(§2)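 Bacterial cultures grown 18–24 h at 37 ± 1 °C in Mueller–Hinton Broth. Testing by twofold tube dilution in Mueller–Hinton Broth, pH 7.4. Inoculated broth-only tubes served as controls. MIC taken as the lowest concentration preventing visible growth.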

In a further assay the test system is Enterococcus faecalis. The assay can be described thus: Antibacterial activity against Enterococcus faecalis ATCC 29212 after 18 to 20 hrs by twofold tube dilution method. In outline:
as §2

Another assay has as its system Staphylococcus aureus. The assay can be described thus: Antibacterial activity against Staphylococcus aureus ATCC 25923 after 18 to 20 hrs by twofold tube dilution method. An outline of the steps: as §2
Assay [2] relates to Mycobacterium tuberculosis. The assay can be described thus: Antitubercular activity against Mycobacterium tuberculosis H37Rv by microplate alamar blue assay. An outline of the steps:
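M. tuberculosis H37Rv, with compounds that reached at least 90% inhibition in the primary screen. Serial dilution to lower concentrations, microplate Alamar blue assay. MIC taken as the lowest inhibitory concentration. Streptomycin used as reference.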

Another assay concerns Aspergillus fumigatus. The assay can be described thus: Antifungal activity against Aspergillus fumigatus after 48 hrs by twofold tube dilution method. An outline of the steps: as §1
In a further assay the test system is Klebsiella pneumoniae. The assay can be described thus: Antibacterial activity against Klebsiella pneumoniae ATCC 13883 after 18 to 20 hrs by twofold tube dilution method. An outline of the steps: as §2

Values after ≈ are worked out from the molar mass of the structure shown. Some results are limits rather than exact numbers.

As a reminder, the inhibition is the relative decrease from the control value, in per cent. The low end stands for little suppression, the high end for strong suppression. The molecule `CN[C@@H]1[C@H](O[C@H]2[C@H](O[C@H]3[C@H](O)[C@@H](O)[C@H](N=C(N)N)[C@@H](O)[C@@H]3N=C(N)N)O[C@@H](C)[C@]2(O)C=O)O[C@@H](CO)[C@H](O)[C@H]1O` [STREPTOMYCIN] showed an inhibition at 7.25 µg/mL in assay [1] of 100%.

As a reminder, the MIC is the least concentration at which growth counts as inhibited. Low values mean a more susceptible organism, high ones a less susceptible organism. Consider `O=[N+]([O-])c1ccc2[nH]c(/C=C/c3ccccc3)nc2c1`, for which the MIC in the assay with Candida albicans is 16.1 µg/mL (≈ 60.8 µM); against Escherichia coli it was 31.2 µg/mL (≈ 118 µM); against Enterococcus faecalis, 31.2 µg/mL (≈ 118 µM); in the assay on Staphylococcus aureus, 8 µg/mL (≈ 30.2 µM); in assay [2], greater than 75 µg/mL; against Aspergillus fumigatus, 16.1 µg/mL (≈ 60.8 µM). The same molecule displayed an MIC with Klebsiella pneumoniae of 4 µg/mL (≈ 15.1 µM).

Turning to `COc1ccc(/C=C/c2nc3cc([N+](=O)[O-])ccc3[nH]2)cc1OC`, the minimal inhibitory concentration (MIC) was 16.1 µg/mL (≈ 49.6 µM) in the assay with Candida albicans; 31.2 µg/mL (≈ 96.1 µM) against Escherichia coli; 31.2 µg/mL (≈ 96.1 µM) in the assay on Enterococcus faecalis; 31.2 µg/mL (≈ 96.1 µM) against Staphylococcus aureus; greater than 75 µg/mL in assay [2]; 31.2 µg/mL (≈ 96.1 µM) against Aspergillus fumigatus. The molecule also yielded an MIC with Klebsiella pneumoniae of 16.1 µg/mL (≈ 49.6 µM).

The molecule `Clc1ccc(/C=C/c2nc3cc(Br)ccc3[nH]2)c(Cl)c1` yielded an inhibition at 7.25 µg/mL in assay [1] of 76%. For the same molecule, the minimum inhibitory concentration (MIC) is 31.2 µg/mL (≈ 84.9 µM) in the assay with Candida albicans; 31.2 µg/mL (≈ 84.9 µM) in the assay with Escherichia coli; 8 µg/mL (≈ 21.7 µM) in the assay on Enterococcus faecalis; 16.1 µg/mL (≈ 43.8 µM) against Staphylococcus aureus; greater than 75 µg/mL in assay [2]; 16.1 µg/mL (≈ 43.8 µM) against Aspergillus fumigatus. In the assay with Klebsiella pneumoniae, this molecule registered an MIC of 2 µg/mL (≈ 5.43 µM).

Regarding `O=[N+]([O-])c1ccc2[nH]c(/C=C/c3cccc(O)c3)nc2c1`, the MIC is 31.2 µg/mL (≈ 111 µM) with Candida albicans; 31.2 µg/mL (≈ 111 µM) against Escherichia coli; 31.2 µg/mL (≈ 111 µM) against Enterococcus faecalis; 4 µg/mL (≈ 14.2 µM) with Staphylococcus aureus; greater than 75 µg/mL in assay [2]; 62.5 µg/mL (≈ 222 µM) in the assay on Aspergillus fumigatus. In the assay on Klebsiella pneumoniae, this molecule came in with a minimal inhibitory concentration (MIC) of 31.2 µg/mL (≈ 111 µM).

As for `O=[N+]([O-])c1ccc2[nH]c(/C=C/c3ccc4c(c3)OCO4)nc2c1`, the minimum inhibitory concentration (MIC) was 16.1 µg/mL (≈ 52.1 µM) in the assay on Candida albicans; 31.2 µg/mL (≈ 101 µM) against Escherichia coli; 31.2 µg/mL (≈ 101 µM) against Enterococcus faecalis; 31.2 µg/mL (≈ 101 µM) with Staphylococcus aureus; greater than 75 µg/mL in assay [2]; 16.1 µg/mL (≈ 52.1 µM) in the assay on Aspergillus fumigatus. The minimal inhibitory concentration (MIC) against Klebsiella pneumoniae was 62.5 µg/mL (≈ 202 µM).

In the case of `Cc1ccc(/C=C/c2nc3cc(Br)ccc3[nH]2)cc1`, at 7.25 µg/mL the inhibition in assay [1] was 63%. Moreover, the MIC in the assay with Candida albicans is 4 µg/mL (≈ 12.8 µM); against Escherichia coli, 16 µg/mL (≈ 51.1 µM); against Enterococcus faecalis it was 31.2 µg/mL (≈ 99.8 µM); with Staphylococcus aureus, 31.2 µg/mL (≈ 99.8 µM); in assay [2] it was greater than 75 µg/mL; against Aspergillus fumigatus it was 8 µg/mL (≈ 25.5 µM). In the assay on Klebsiella pneumoniae, this molecule came in with an MIC of 8 µg/mL (≈ 25.5 µM).

In assay [1], `Brc1ccc2[nH]c(/C=C/c3ccccc3)nc2c1` showed an inhibition at 7.25 µg/mL of 83%. For the same molecule, the MIC in the assay with Candida albicans was 8 µg/mL (≈ 26.7 µM); in the assay on Escherichia coli, 16.1 µg/mL (≈ 53.9 µM); against Enterococcus faecalis, 16.1 µg/mL (≈ 53.9 µM); with Staphylococcus aureus, 2 µg/mL (≈ 6.69 µM); in assay [2], greater than 75 µg/mL; with Aspergillus fumigatus, 8 µg/mL (≈ 26.7 µM). Inhibition of growth in the assay with Klebsiella pneumoniae (MIC) required 31.2 µg/mL (≈ 104 µM).

Consider `Oc1cccc(/C=C/c2nc3cc(Br)ccc3[nH]2)c1`, for which the minimum inhibitory concentration (MIC) in the assay on Candida albicans was 4 µg/mL (≈ 12.7 µM); in the assay with Escherichia coli it was 4 µg/mL (≈ 12.7 µM); against Enterococcus faecalis, 1 µg/mL (≈ 3.17 µM); in the assay on Staphylococcus aureus, 1 µg/mL (≈ 3.17 µM); in assay [2], greater than 75 µg/mL; in the assay with Aspergillus fumigatus, 8 µg/mL (≈ 25.4 µM). This molecule displayed a minimal inhibitory concentration (MIC) against Klebsiella pneumoniae of 4 µg/mL (≈ 12.7 µM).

In the case of `Brc1ccc2[nH]c(/C=C/c3ccc4c(c3)OCO4)nc2c1`, the MIC with Candida albicans was 31.2 µg/mL (≈ 91.1 µM); with Escherichia coli, 31.2 µg/mL (≈ 91.1 µM); with Enterococcus faecalis, 31.2 µg/mL (≈ 91.1 µM); against Staphylococcus aureus, 8 µg/mL (≈ 23.3 µM); in assay [2] it was greater than 75 µg/mL; against Aspergillus fumigatus, 31.2 µg/mL (≈ 91.1 µM). The molecule also yielded a minimum inhibitory concentration (MIC) against Klebsiella pneumoniae of 16.1 µg/mL (≈ 47 µM).

In the case of `COc1ccc(/C=C/c2nc3cc(Br)ccc3[nH]2)cc1OC`, the inhibition at 7.25 µg/mL in assay [1] was found to be 54%. Besides, the MIC was 1 µg/mL (≈ 2.78 µM) with Candida albicans; 31.2 µg/mL (≈ 87 µM) with Escherichia coli; 2 µg/mL (≈ 5.57 µM) in the assay with Enterococcus faecalis; 2 µg/mL (≈ 5.57 µM) in the assay on Staphylococcus aureus; greater than 75 µg/mL in assay [2]; 2 µg/mL (≈ 5.57 µM) in the assay on Aspergillus fumigatus. In addition, in the assay on Klebsiella pneumoniae, inhibition of growth (MIC) required 8 µg/mL (≈ 22.3 µM).

Consider `O=[N+]([O-])c1ccc2[nH]c(/C=C/c3ccc(Cl)cc3Cl)nc2c1`, for which the inhibition at 7.25 µg/mL in assay [1] came to 45%. For the same molecule, the MIC is 16.1 µg/mL (≈ 48.2 µM) in the assay on Candida albicans; 62.5 µg/mL (≈ 187 µM) with Escherichia coli; 31.2 µg/mL (≈ 93.5 µM) in the assay on Enterococcus faecalis; 31.2 µg/mL (≈ 93.5 µM) in the assay on Staphylococcus aureus; greater than 75 µg/mL in assay [2]; 31.2 µg/mL (≈ 93.5 µM) against Aspergillus fumigatus. In addition, in the assay on Klebsiella pneumoniae, it took 62.5 µg/mL (≈ 187 µM) to inhibit growth (MIC).

`OC(Cn1cncn1)(Cn1cncn1)c1ccc(F)cc1F` [FLUCONAZOLE]: the MIC in the assay with Candida albicans and in the assay with Aspergillus fumigatus was 2 µg/mL (≈ 6.53 µM) in each case.

For `Cc1ccc(/C=C/c2nc3cc([N+](=O)[O-])ccc3[nH]2)cc1`, the minimum inhibitory concentration (MIC) against Candida albicans was 31.2 µg/mL (≈ 112 µM); with Escherichia coli it was 62.5 µg/mL (≈ 224 µM); against Enterococcus faecalis, 16.1 µg/mL (≈ 57.7 µM); in the assay on Staphylococcus aureus it was 4 µg/mL (≈ 14.3 µM); in assay [2] it was greater than 75 µg/mL; against Aspergillus fumigatus it was 31.2 µg/mL (≈ 112 µM). Also, in the assay with Klebsiella pneumoniae, the MIC stood at 16.1 µg/mL (≈ 57.7 µM).

In the case of `O=C(O)c1cn(C2CC2)c2cc(N3CCNCC3)c(F)cc2c1=O` [CIPROFLOXACIN], the minimum inhibitory concentration (MIC) against Enterococcus faecalis turned out to be 0.7 µg/mL (≈ 2.11 µM); in the assay with Staphylococcus aureus, 0.78 µg/mL (≈ 2.35 µM); against Klebsiella pneumoniae it was 0.19 µg/mL (≈ 0.573 µM).
